From ChEMBL document CHEMBL4725355, “Design, Synthesis, and Preclinical Evaluation of 3-Methyl-6-(5-thiophenyl)-1,3-dihydro-imidazo[4,5-b]pyridin-2-ones as Selective GluN2B Negative Allosteric Modulators for the Treatment of Mood Disorders” (J Med Chem, 2020)

Key:
[1] = Tmax in Sprague-Dawley rat at 0.1 mg/kg, iv or 0.5 mg/kg, po by LC-MS/MS analysis; type: ADME, organism-based; conditions: in vivo
Outline: (§1)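 Rat PK with doses of 0.1 mg/kg i.v. and 0.5 mg/kg p.o., vehicle 20% HP-β-CD. n=3, values given as mean ± SD.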

[2] = molecular target: Voltage-gated inwardly rectifying potassium channel KCNH2 (Homo sapiens, UniProt Q12809); test: Inhibition of human ERG expressed in CHO cells measured after 5 mins by Qpatch method; type: cell-based
Outline: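 CHO cells stably expressing hERG, whole-cell QPatch. Vehicle applied 5 min, then 0.3, 3.0, 10 and 30 µM in rising order, each concentration applied twice. Current measured after 5 min as the average of 3 voltage pulses; block taken relative to vehicle pretreatment, mean ± SEM.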

[3] = Displacement of 3-[3H] 1-(azetidin-1-yl)-2-[6-(4-fluoro-3-methyl-phenyl)pyrrolo[3,2-b]pyridin-1-yl]ethanone from GluN1a/GluN2B receptor in rat cortex membranes measured after 2 hrs by liquid scintillation counting method; type: cell membranes
Outline: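 Rat adult cortex was homogenized in 50 mM Tris pH 7.4, and membranes were washed by centrifugation. Membranes were incubated with the [3H] pyrrolopyridine tracer and test compound for 2 h at room temperature with shaking. Non-specific binding was defined with 10 µM CP-101,606. Bound tracer was separated by filtration on PEI-soaked GF/B filters and counted by liquid scintillation. Ki was obtained from a competition fit using tracer Kd; three independent runs in duplicate.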

[4] = Metabolic stability in human liver microsomes assessed as extraction ratio at 1 uM after 5 to 60 mins in presence of NADPH by LC-MS/MS analysis; type: ADME, Microsome; conditions: time 5-60 min, read-out: ERH
Outline: (§2)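 Human and rat liver microsomes, run in duplicate; stability reported as microsomal extraction ratio.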

[5] = Clearance in Sprague-Dawley rat at 0.1 mg/kg, iv by LC-MS/MS analysis; type: ADME, organism-based; conditions: in vivo
Outline: (§3)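 Rat PK with IV and PO dosing, n=3. The usual doses were 0.5 mg/kg IV and 2.5 mg/kg PO in 20% HP-β-CD. One compound was instead given at 0.1 mg/kg IV and 0.5 mg/kg PO.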

[6] = Ex vivo receptor occupancy at GluN2B in Sprague-Dawley rat assessed as 3-[3H] 1-(azetidin-1-yl)-2-[6-(4-fluoro-3-methyl-phenyl)pyrrolo[3,2-b]pyridin-1-yl]-ethanone labelling at 3 mg/kg, po measured after 0.5 hrs by autoradiography; type: functional
Outline: (§4)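 Rats dosed orally at 3 mg/kg in 20% HP-β-CD; brains taken at 0.5, 2 and 6 h. Ex vivo autoradiography of brain slices with the ³H pyrrolo[3,2-b]pyridine GluN2B tracer. Labelling expressed relative to matching brain areas of vehicle-treated animals; n=2, ± SEM.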

[7] = Cmax in Sprague-Dawley rat brain at 3 mg/kg, po after 2 hrs by LC-MS/MS analysis; type: ADME, organism-based; set-up: route oral, dose 3 mg/kg, time 2 hrs
Outline: (§5)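 Oral dose of 3 mg/kg in 20% HP-β-CD to rats. Brain concentration was measured alongside ex vivo GluN2B occupancy over a 6 h time course (0.5, 2 and 6 h), n=2.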

[8] = Oral bioavailability in Sprague-Dawley rat at 0.5 mg/kg by LC-MS/MS analysis; type: ADME, organism-based; conditions: in vivo
[9] = AUC (infinity) in Sprague-Dawley rat at 0.1 mg/kg, iv or 0.5 mg/kg, po by LC-MS/MS analysis; type: ADME, organism-based; set-up: dose 0.5 mg/kg; conditions: in vivo; outline: as §3
[10] = Solubility of compound in 100% polyethylene glycol 400 at 0.5 mg/ml; type: physicochemical
[11] = Metabolic stability in rat liver microsomes assessed as extraction ratio at 1 uM after 5 to 60 mins in presence of NADPH by LC-MS/MS analysis; type: ADME, Microsome; conditions: time 5-60 min, read-out: ERH; outline: as §2
[12] = Solubility of compound in 30% sulfobutylether-beta-cyclodextrin at 0.5 mg/ml; type: physicochemical
Outline: (§6)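 Solubility of the compound assessed in dosing excipients, including 30% SBE-β-CD, 50% PEG-400 and 20% HP-β-CD. The aim was a solution usable for rat dosing; the 20% HP-β-CD formulation was checked for a 0.1 mg/mL solution to support a 0.5 mg/kg dose.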

[13] = Half life in Sprague-Dawley rat at 0.1 mg/kg, iv or 0.5 mg/kg, po by LC-MS/MS analysis; type: ADME, organism-based; conditions: in vivo
Outline: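 Rat PK with 0.1 mg/kg i.v. and 0.5 mg/kg p.o. doses, n=3 ± SD.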

[14] = Solubility of compound in phosphate buffer at pH 7 measured after 3 days; type: physicochemical; conditions: time 3 day
Outline: (§7)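 Solubility in aqueous buffer at pH 2 and pH 7, and in simulated gastric and intestinal fluids.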

[15] = Solubility of compound in 20% hydroxypropyl-beta-cyclodextrin at 0.1 mg/ml; type: physicochemical; outline: as §6
[16] = Solubility of compound in phosphate buffer at pH 2 measured after 3 days; type: physicochemical; conditions: time 3 day; outline: as §7
[17] = Ex vivo receptor occupancy at GluN2B in Sprague-Dawley rat assessed as 3-[3H] 1-(azetidin-1-yl)-2-[6-(4-fluoro-3-methyl-phenyl)pyrrolo[3,2-b]pyridin-1-yl]-ethanone labelling at 3 mg/kg, po measured after 2 hrs by autoradiography; type: functional; outline: as §4
[18] = Tmax in Sprague-Dawley rat brain at 3 mg/kg, po by LC-MS/MS analysis; type: ADME, organism-based
Outline: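 Rats dosed orally at 3 mg/kg in 20% HP-β-CD. Brain concentrations were measured over a 6 h time course (0.5, 2, 6 h) alongside ex vivo GluN2B occupancy, n=2.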

[19] = Ex vivo receptor occupancy at GluN2B in Sprague-Dawley rat assessed as 3-[3H] 1-(azetidin-1-yl)-2-[6-(4-fluoro-3-methyl-phenyl)pyrrolo[3,2-b]pyridin-1-yl]-ethanone labelling at 3 mg/kg, po measured after 6 hrs by autoradiography; type: functional; outline: as §4
[20] = Cmax in Sprague-Dawley rat at 0.1 mg/kg, iv or 0.5 mg/kg, po by LC-MS/MS analysis; type: ADME, organism-based; set-up: dose 0.5 mg/kg; conditions: in vivo; outline: as §3
[21] = Volume of distribution at steady state in Sprague-Dawley rat at 0.1 mg/kg, iv or 0.5 mg/kg, po by LC-MS/MS analysis; type: ADME, organism-based; conditions: in vivo, read-out: Vdss; outline: as §1
[22] = Efflux ratio of apparent permeability across basolateral to apical side over apical to basolateral side in MDCK-MDR1 cells at 5 uM measured after 60 mins by LC-MS/MS analysis; type: ADME, cell-based, Canis lupus familiaris; conditions: dog
Outline: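 MDCK-MDR1 cells, passages 6-30, seeded at 3.4×10^5 cells/cm² and cultured 3 days. Test compound at 5 µM final (1% DMSO) in HBSS, pH 7.4, applied to the donor side. A→B and B→A runs at 37 °C for 60 min, in duplicate, quantified by LC/MS/MS. Efflux ratio taken as B-A/A-B; monolayer integrity checked by lucifer yellow.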

[23] = Negative allosteric modulation of human GluN1a/GluN2B receptor expressed in CHO cells assessed as inhibition of glutamate and glycine-induced calcium flux preincubated for 5 mins followed by glutamate and glycine addition and measured after 5 mins by calcium 5 dye based FLIPR assay; type: cell-based
Outline: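 Tet-On CHO T-Rex cells expressing hGluN1a with GluN2A, 2B, 2C or 2D, plated at 20,000 cells/well and induced 24 h before the assay in the presence of ketamine. Cells loaded 1 h at room temperature with Calcium 5 dye, pH 7.4 HEPES buffer. Compound added 5 min, then glutamate (~EC80) plus 10 µM glycine for 5 min; FLIPR fluorescence normalized to control wells. Three independent runs in duplicate (two for some).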

[24] = Cmax in Sprague-Dawley rat brain at 3 mg/kg, po after 6 hrs by LC-MS/MS analysis; type: ADME, organism-based; set-up: route oral, dose 3 mg/kg, time 6 hrs; outline: as §5

Sequence of Voltage-gated inwardly rectifying potassium channel KCNH2 (Q12809 whole entry): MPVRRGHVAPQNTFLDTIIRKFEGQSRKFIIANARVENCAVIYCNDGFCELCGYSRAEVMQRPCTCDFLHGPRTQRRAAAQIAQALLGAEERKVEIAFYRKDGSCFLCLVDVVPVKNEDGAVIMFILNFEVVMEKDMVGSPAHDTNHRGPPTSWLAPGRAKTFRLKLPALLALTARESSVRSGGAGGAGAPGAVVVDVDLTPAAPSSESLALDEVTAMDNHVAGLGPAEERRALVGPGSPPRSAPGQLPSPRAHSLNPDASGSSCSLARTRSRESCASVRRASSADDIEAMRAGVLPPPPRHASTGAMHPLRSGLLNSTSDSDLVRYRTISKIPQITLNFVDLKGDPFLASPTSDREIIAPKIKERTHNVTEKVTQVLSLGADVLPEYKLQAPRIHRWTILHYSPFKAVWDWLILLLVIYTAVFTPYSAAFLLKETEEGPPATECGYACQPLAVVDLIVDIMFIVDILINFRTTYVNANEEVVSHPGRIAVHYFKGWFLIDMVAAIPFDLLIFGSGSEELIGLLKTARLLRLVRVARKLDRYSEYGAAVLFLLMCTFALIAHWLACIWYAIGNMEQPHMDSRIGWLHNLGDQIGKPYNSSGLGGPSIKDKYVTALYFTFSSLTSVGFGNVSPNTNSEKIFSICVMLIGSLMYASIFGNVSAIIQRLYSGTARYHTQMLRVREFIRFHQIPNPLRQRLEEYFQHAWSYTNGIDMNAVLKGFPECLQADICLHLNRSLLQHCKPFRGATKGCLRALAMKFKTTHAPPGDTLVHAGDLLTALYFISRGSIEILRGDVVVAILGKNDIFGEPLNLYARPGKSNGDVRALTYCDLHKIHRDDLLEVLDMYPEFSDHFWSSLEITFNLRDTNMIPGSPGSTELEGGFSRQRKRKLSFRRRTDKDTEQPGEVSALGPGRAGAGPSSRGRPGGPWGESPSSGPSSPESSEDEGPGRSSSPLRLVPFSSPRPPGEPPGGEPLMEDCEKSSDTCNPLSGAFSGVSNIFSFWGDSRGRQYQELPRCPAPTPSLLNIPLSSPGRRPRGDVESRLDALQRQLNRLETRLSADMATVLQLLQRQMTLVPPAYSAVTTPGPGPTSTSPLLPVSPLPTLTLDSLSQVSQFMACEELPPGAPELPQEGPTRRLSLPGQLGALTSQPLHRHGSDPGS

Tmax [1]: 1 h
Ki [3]: 12 nM
hepatic extraction ratio at 1 µM [4]: < 0.3
clearance [5]: 14 mL/min/kg
Cmax [7]: 1260 ng/g
bioavailability [8]: 121%
AUC(0-inf) [9]: 912 ng·h/mL
solubility [10]: Insoluble
hepatic extraction ratio at 1 µM [11]: < 0.17
solubility [12]: Insoluble
half-life [13]: 1.3 h
solubility at 72 h [14]: < 4 µM
solubility [15]: Soluble
solubility at 72 h [16]: < 4 µM
Tmax [18]: 2 h
Cmax [20]: 188 ng/mL
Vd [21]: 1.2 L/kg
efflux ratio at 1 h, 5 µM [22]: 1.4
IC50 [23]: 29 nM
Cmax [24]: 598 ng/g
Compound: CN(C)C(=O)Cn1c(=O)n(C)c2ncc(-c3ccc(C(F)(F)F)s3)cc21
IC50 [2]: > 10000 nM
Occ [6]: 79%
Occ [17]: 80%
Occ [19]: 77%
